Results gathered from unrelated publications.
Lines come from different studies, so protocols differ.
Target: Homeodomain-interacting protein kinase 4 (HIPK4, Homo sapiens, UniProt Q8NE63)
Sequence (Q8NE63 1-616, as in one of the studies): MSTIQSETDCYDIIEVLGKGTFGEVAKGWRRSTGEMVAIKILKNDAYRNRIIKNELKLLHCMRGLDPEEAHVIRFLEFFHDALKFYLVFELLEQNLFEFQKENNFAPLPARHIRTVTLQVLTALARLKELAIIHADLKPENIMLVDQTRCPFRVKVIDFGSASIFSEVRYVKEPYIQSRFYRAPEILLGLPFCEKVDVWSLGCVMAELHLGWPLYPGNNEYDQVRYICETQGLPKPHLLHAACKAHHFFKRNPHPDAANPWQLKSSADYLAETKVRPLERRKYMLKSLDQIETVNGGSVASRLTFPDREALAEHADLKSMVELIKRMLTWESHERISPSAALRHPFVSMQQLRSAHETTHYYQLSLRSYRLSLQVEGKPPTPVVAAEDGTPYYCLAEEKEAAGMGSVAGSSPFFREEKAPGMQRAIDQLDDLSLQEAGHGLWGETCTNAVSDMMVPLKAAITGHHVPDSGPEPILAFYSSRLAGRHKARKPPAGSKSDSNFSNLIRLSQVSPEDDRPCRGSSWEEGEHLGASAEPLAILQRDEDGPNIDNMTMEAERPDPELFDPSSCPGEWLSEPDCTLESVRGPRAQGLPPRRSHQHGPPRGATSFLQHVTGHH

Structure (SMILES) | test | conditions | quantity | result
O=C(Nc1cnc(Oc2ccc(F)cc2)nc1)N1CCc2ncccc2[C@@H]1c1ccc(F)cc1 | cell-free assay, competition with immobilised ligand | 1 µM | remaining binding | 100%
O=C1Nc2ccc(Cl)cc2C1=Cc1cc(Cl)c(O)c(Cl)c1 | cell-free assay | 0.5 µM | remaining signal | 88.4%
C[C@@H](c1cccc(C#N)c1)n1cc(Cl)cc(C(N)=O)c1=N | cell-free assay, competition with immobilised ligand | 1 µM | remaining binding | 100%
O=C(O)c1ccc2c(c1)nc(Nc1ccc(F)c(Cl)c1)c1ncncc12 | enzyme activity, inhibitor, radiometric | 1 µM | remaining activity | 6%
CCOc1cc(-c2nncn2C)ccc1Nc1ncc2cc(C)nc(NCC(C)(C)C)c2n1 | enzyme activity, inhibitor, FRET | 1 µM | inhibition | < 15%
CCCOc1ccc([C@H]2[C@H](C(=O)O)[C@@H](c3ccc4c(c3)OCO4)CN2CC(=O)Nc2c(CC)cccc2CC)cc1 | cell-free assay, competition with immobilised ligand | 1 µM | remaining binding | 70%
COc1cc2ncnc(Nc3ccc(Oc4ccccc4)cc3C)c2cc1OC | enzyme activity, inhibitor | 1 µM | inhibition | 4%
N#Cc1cccc(Nc2nc3cc(C(=O)O)ccc3c3cnccc23)c1 | enzyme activity, inhibitor, radiometric | 1 µM | remaining activity | 29%
CCCS(=O)(=O)Nc1ccc(F)c(C(=O)c2c[nH]c3ncc(-c4ccc(Cl)cc4)cc23)c1F | enzyme activity, inhibitor | 1 µM | inhibition | < 10%
COc1cc2c(N3CCN(C(=O)Nc4ccc(OC(C)C)cc4)CC3)ncnc2cc1OCCCN1CCCCC1 | cell-free assay | 0.5 µM | remaining signal | 99.5%
O=C(O)c1ccc2c(c1)nc(Nc1cccc(F)c1)c1ncncc12 | enzyme activity, inhibitor, radiometric | 1 µM | remaining activity | 52%
CC/C(=N\NC(=O)NCc1cccc(O)c1)c1ccc(O)c(C)c1O | enzyme activity, inhibitor | 0.1 µM | inhibition | 1.5%
O=C1NC(=O)c2cc(Nc3ccc(F)cc3)c(Nc3ccc(F)cc3)cc21 | cell-free assay | 0.5 µM | remaining signal | 82.5%
CO[C@@H](C)c1c(Nc2ccc([C@@H](N(C)C(=O)C3CCS(=O)(=O)CC3)C(F)(F)F)cc2)cnc2cc(Cl)nn12 | cell-free assay, competition with immobilised ligand | 1 µM | remaining binding | 100%
O=C(O)c1ccc2c(c1)nc(Nc1ccc3ccccc3c1)c1ccncc12 | enzyme activity, inhibitor, radiometric | 1 µM | remaining activity | -10%
CC(C)CC(=O)N1CCc2nc(-c3ccc(Br)cc3)nc(N(C)Cc3ccccc3)c2C1 | cell-free assay, competition with immobilised ligand | 0.1 µM | remaining binding | 61%
O=C(O)c1ccc2c(c1)nc(Nc1ccc3ccccc3c1)c1ncncc12 | enzyme activity, inhibitor, radiometric | 1 µM | remaining activity | 109%
CNC(=O)c1cc(Oc2ccc(NC(=O)Nc3ccc(Cl)c(C(F)(F)F)c3)cc2)ccn1 | cell-free assay | 0.5 µM | remaining signal | 4.85%
O=C(O)c1ccc2c(c1)nc(NCCc1cccc(F)c1)c1ncncc12 | enzyme activity, inhibitor, radiometric | 1 µM | remaining activity | 10%
CCC(=O)N[C@@H]1CC[C@H](C(=O)N(C)c2ccc(-c3nc4ccccc4o3)cc2)C1 | cell-free assay, competition with immobilised ligand | 1 µM | remaining binding | 100%
